# Experimental data: PubChem BioAssay AID492951 (Molecular Libraries Program, Specialized Chemistry Center, …, 2010)
# Values without a mark were called inactive. Active and inactive are the calls of the source.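 How the source made its calls: active means inhibition above 10%; inactive means the rest.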
# Target: Hexokinase-4 (Homo sapiens) (UniProt P35557)
# Assay: human glucokinase inhibition, counter-screen for TbHK1 inhibitor project, biochemical, recombinant hGlck (AID 492951)
# Conditions: G6PDH-coupled NADH absorbance 340 nm, at 10 µM; active compounds read high
# Procedure, shortened: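 Test system: purified recombinant human glucokinase (HK4) with G6PDH coupling enzyme / Reagent: 20 mM glucose as reaction starter, plus 1 mM ATP / Timing: 10 min room-temperature compound-enzyme preincubation before glucose addition / Measured by: A340 of NADH / Repeats: three replicates per compound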
# Chain of Hexokinase-4 (Homo sapiens) (P35557 whole entry, looked up): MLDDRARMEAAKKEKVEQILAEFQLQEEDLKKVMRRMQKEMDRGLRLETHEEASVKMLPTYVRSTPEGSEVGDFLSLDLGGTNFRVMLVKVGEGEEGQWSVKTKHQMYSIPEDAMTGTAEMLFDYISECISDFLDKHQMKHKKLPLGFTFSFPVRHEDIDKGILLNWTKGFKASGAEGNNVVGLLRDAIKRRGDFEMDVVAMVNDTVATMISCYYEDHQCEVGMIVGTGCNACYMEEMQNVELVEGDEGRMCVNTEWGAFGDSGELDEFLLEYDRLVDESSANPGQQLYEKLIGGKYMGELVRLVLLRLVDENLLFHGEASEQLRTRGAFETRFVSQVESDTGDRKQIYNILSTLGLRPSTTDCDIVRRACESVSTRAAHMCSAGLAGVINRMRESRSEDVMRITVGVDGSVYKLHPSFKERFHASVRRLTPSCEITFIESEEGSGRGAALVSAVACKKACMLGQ
Compound,inhibition,outcome
O=C(Cn1sc2ccccc2c1=O)Nc1ccc(C(F)(F)F)cc1,23.8% (active),
O=c1c2ccc(F)cc2sn1Cc1ccccc1,56.1% (active),
O=C(Cn1sc2ccccc2c1=O)Nc1cccc(I)c1,,inactive
COc1ccc(NC(=O)c2ccccc2SCc2ccccc2)cc1,41.2% (active),
O=C(Cn1sc2ccccc2c1=O)NC1CCCCC1,8.01%,
OB1OCc2cc(C(F)(F)F)ccc21,,inactive
COc1ccc(C(=O)Nc2cc(Cl)ccc2[N+](=O)[O-])cc1,,inactive
O=c1c2cc(Br)ccc2sn1-c1ccccc1,38.4% (active),
COc1ccc(CC(=O)Nc2cc(Cl)ccc2C(=O)O)cc1,,inactive
O=c1c2ccc([N+](=O)[O-])cc2sn1-c1ccccc1,1.5%,
COc1ccc(-n2sc3ccccc3c2=O)cc1,,inactive
CCc1ccc(C(=O)Nc2cc(Cl)ccc2C(=O)OC)cc1,14.5% (active),
O=C(Nc1ccc([N+](=O)[O-])cc1Cl)c1cc(Cl)ccc1O,32.1% (active),
CC(C)Cc1ccc(C(=O)Nc2cc(Cl)ccc2C(=O)O)cc1,19.5% (active),
CCCc1ccc(C(=O)Nc2cc(Cl)ccc2C(=O)O)cc1,16.8% (active),
Cc1ccccc1NC(=O)Cn1sc2ccccc2c1=O,,inactive
O=C(O)c1ccc(Cl)cc1NC(=O)N1CCOCC1,,inactive
O=C(Cn1sc2ccccc2c1=O)Nc1ccc(F)cc1,1.7%,
COc1ccc(C(=O)Nc2cc(Cl)ccc2C(=O)O)cc1,7.8%,

Compound,inhibition,outcome
COc1ccc(C(=O)Nc2c(C(=O)O)ccc(Cl)c2Cl)cc1,10.6%,
CC(C)(C)c1ccc(C(=O)Nc2c(C(=O)O)ccc(Cl)c2Cl)cc1,,inactive
COc1ccc(C(=O)NC(CC(=O)O)c2cccc(Cl)c2)cc1 (stereo not drawn),,inactive
O=C(Cn1sc2ccccc2c1=O)Nc1cccc(Br)c1,22.2% (active),
CC(C)c1ccc(C(=O)Nc2cc(Cl)ccc2C(=O)O)cc1,,inactive
O=c1c2cc(F)ccc2sn1-c1ccccc1Cl,14.4% (active),
CC(=O)Nc1ccc2sn(-c3ccccc3)c(=O)c2c1,51.9% (active),
O=C(Cn1sc2ccccc2c1=O)Nc1cccc(F)c1,14.3% (active),
O=C(Nc1cc(Cl)ccc1C(=O)O)c1ccc(-c2ccccc2)cc1,27.6% (active),
CCc1ccc(C(=O)Nc2cc(Br)ccc2C(=O)O)cc1,,inactive
O=C1c2cccc(Br)c2SCN1c1ccccc1,5.5%,
O=C1c2ccccc2S(=O)N1c1ccc(Cl)cc1 (stereo not drawn),37.2% (active),
COc1ccc(C(=O)Nc2cc(F)cc(F)c2O)cc1,,inactive
COc1cccc(NC(=O)Cn2sc3ccccc3c2=O)c1,2.9%,
O=c1c2cc(F)c(F)cc2sn1-c1ccccc1,16.9% (active),
CC(=O)Nc1ccc2c(=O)n(-c3ccccc3)sc2c1,,inactive
O=C(Nc1ccccc1)n1sc2ccccc2c1=O,32.9% (active),
COc1ccc(C(=O)Nc2cc(Cl)ccc2O)cc1,22.2% (active),
CC(C)(C)c1ccc(C(=O)Nc2cc(Cl)c(Cl)cc2C(=O)O)cc1,,inactive
